Results taken from publication PMC6500982 (Cancer Science, 2019).

Assay: Safety and tolerability
Type: in vivo, human
Procedure, shortened: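 Patients (enrolled January 2015–February 2016) received oral test compound in four cohorts: 160, 320 or 480 mg QD, or 300 mg BID. Dosing continued until progression, unacceptable AEs or consent withdrawal. AEs were graded by CTCAE v4.0, alongside laboratory tests, vital signs and ECGs. The safety population was all patients receiving ≥1 dose.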

[1] = Japanese patients with B‐cell NHL and CLL

CC#CC(=O)N1CC[C@@H](n2c(=O)n(-c3ccc(Oc4ccccc4)cc3)c3c(N)ncnc32)C1 [tirabrutinib]
Myalgia, Any grade (320 mg QD N = 3): 0 n (%) | Myalgia, Grade ≥3 (320 mg QD N = 3): 0 n (%) | Nasopharyngitis, Any grade (320 mg QD N = 3): 0 n (%) | Nasopharyngitis, Grade ≥3 (320 mg QD N = 3): 0 n (%) | Nausea, Any grade (320 mg QD N = 3): 0 n (%) | Nausea, Grade ≥3 (320 mg QD N = 3): 0 n (%) | Neutropenia, Any grade (320 mg QD N = 3): 2 (66.7) n (%) | Neutropenia, Grade ≥3 (320 mg QD N = 3): 2 (66.7) n (%) | Pharyngitis, Any grade (320 mg QD N = 3): 0 n (%) | Pharyngitis, Grade ≥3 (320 mg QD N = 3): 0 n (%) | Pyrexia, Any grade (320 mg QD N = 3): 0 n (%) | Pyrexia, Grade ≥3 (320 mg QD N = 3): 0 n (%) | Rash, Any grade (320 mg QD N = 3): 2 (66.7) n (%) | Rash, Grade ≥3 (320 mg QD N = 3): 0 n (%) | Thrombocytopenia, Any grade (320 mg QD N = 3): 1 (33.3) n (%) | Thrombocytopenia, Grade ≥3 (320 mg QD N = 3): 0 n (%) | Upper respiratory tract inflammation, Any grade (320 mg QD N = 3): 1 (33.3) n (%) | Upper respiratory tract inflammation, Grade ≥3 (320 mg QD N = 3): 0 n (%) | Vomiting, Any grade (320 mg QD N = 3): 1 (33.3) n (%) | Vomiting, Grade ≥3 (320 mg QD N = 3): 0 n (%) | All AEs, Any grade (480 mg QD N = 4): 4 (100.0) n (%) | All AEs, Grade ≥3 (480 mg QD N = 4): 2 (50.0) n (%) | Anemia, Any grade (480 mg QD N = 4): 2 (50.0) n (%) | Anemia, Grade ≥3 (480 mg QD N = 4): 1 (25.0) n (%) | Arthralgia, Any grade (480 mg QD N = 4): 0 n (%) | Arthralgia, Grade ≥3 (480 mg QD N = 4): 0 n (%) | Aspartate aminotransferase increased, Any grade (480 mg QD N = 4): 1 (25.0) n (%) | Aspartate aminotransferase increased, Grade ≥3 (480 mg QD N = 4): 0 n (%) | Constipation, Any grade (480 mg QD N = 4): 1 (25.0) n (%) | Constipation, Grade ≥3 (480 mg QD N = 4): 0 n (%) | Cystitis, Any grade (480 mg QD N = 4): 0 n (%) | Cystitis, Grade ≥3 (480 mg QD N = 4): 0 n (%) | Diarrhea, Any grade (480 mg QD N = 4): 0 n (%) | Diarrhea, Grade ≥3 (480 mg QD N = 4): 0 n (%) | Dysgeusia, Any grade (480 mg QD N = 4): 1 (25.0) n (%) | Dysgeusia, Grade ≥3 (480 mg QD N = 4): 0 n (%) | Gamma‐glutamyltransferase increased, Any grade (480 mg QD N = 4): 0 n (%) | Gamma‐glutamyltransferase increased, Grade ≥3 (480 mg QD N = 4): 0 n (%) | Headache, Any grade (480 mg QD N = 4): 0 n (%) | Headache, Grade ≥3 (480 mg QD N = 4): 0 n (%) | Hypokalemia, Any grade (480 mg QD N = 4): 2 (50.0) n (%) | Hypokalemia, Grade ≥3 (480 mg QD N = 4): 0 n (%) | Hypophosphatemia, Any grade (480 mg QD N = 4): 2 (50.0) n (%) | Hypophosphatemia, Grade ≥3 (480 mg QD N = 4): 1 (25.0) n (%) | Insomnia, Any grade (480 mg QD N = 4): 0 n (%) | Insomnia, Grade ≥3 (480 mg QD N = 4): 0 n (%) | Leukopenia, Any grade (480 mg QD N = 4): 0 n (%) | Leukopenia, Grade ≥3 (480 mg QD N = 4): 0 n (%) | Lymphopenia, Any grade (480 mg QD N = 4): 1 (25.0) n (%) | Lymphopenia, Grade ≥3 (480 mg QD N = 4): 0 n (%) | Malaise, Any grade (480 mg QD N = 4): 1 (25.0) n (%) | Malaise, Grade ≥3 (480 mg QD N = 4): 0 n (%) | Myalgia, Any grade (480 mg QD N = 4): 0 n (%) | Myalgia, Grade ≥3 (480 mg QD N = 4): 0 n (%) | Nasopharyngitis, Any grade (480 mg QD N = 4): 0 n (%) | Nasopharyngitis, Grade ≥3 (480 mg QD N = 4): 0 n (%) | Nausea, Any grade (480 mg QD N = 4): 1 (25.0) n (%) | Nausea, Grade ≥3 (480 mg QD N = 4): 0 n (%) | Neutropenia, Any grade (480 mg QD N = 4): 1 (25.0) n (%) | Neutropenia, Grade ≥3 (480 mg QD N = 4): 1 (25.0) n (%) | Pharyngitis, Any grade (480 mg QD N = 4): 0 n (%) | Pharyngitis, Grade ≥3 (480 mg QD N = 4): 0 n (%) | Pyrexia, Any grade (480 mg QD N = 4): 0 n (%) | Pyrexia, Grade ≥3 (480 mg QD N = 4): 0 n (%) | Rash, Any grade (480 mg QD N = 4): 2 (50.0) n (%) | Rash, Grade ≥3 (480 mg QD N = 4): 0 n (%) | Thrombocytopenia, Any grade (480 mg QD N = 4): 1 (25.0) n (%) | Thrombocytopenia, Grade ≥3 (480 mg QD N = 4): 0 n (%) | Upper respiratory tract inflammation, Any grade (480 mg QD N = 4): 0 n (%) | Upper respiratory tract inflammation, Grade ≥3 (480 mg QD N = 4): 0 n (%) | Vomiting, Any grade (480 mg QD N = 4): 2 (50.0) n (%) | Vomiting, Grade ≥3 (480 mg QD N = 4): 0 n (%) | Patients with DLT (grade 3 pneumonitis) (Cohort 4 (300 mg BID), WM patient): 1 patient | Tolerability [1]: well tolerated | Tolerability confirmed up to (dose) [1]: up to 300 mg BID | Tolerability (Japanese patients with B‐cell NHL and CLL, listed as Tirabrutinib): generally well tolerated | Serious AEs reported as study drug‐related (Mallory‐Weiss syndrome, de novo reactivation of HBV, acute myeloid leukemia, pneumonitis (1 patient each)): 4 | All AEs, Any grade (Total (all cohorts) N = 17): 17 (100.0) n (%) | All AEs, Grade ≥3 (Total (all cohorts) N = 17): 8 (47.1) n (%) | Anemia, Any grade (Total (all cohorts) N = 17): 3 (17.6) n (%) | Anemia, Grade ≥3 (Total (all cohorts) N = 17): 2 (11.8) n (%) | Arthralgia, Any grade (Total (all cohorts) N = 17): 3 (17.6) n (%) | Arthralgia, Grade ≥3 (Total (all cohorts) N = 17): 0 n (%) | Aspartate aminotransferase increased, Any grade (Total (all cohorts) N = 17): 2 (11.8) n (%) | Aspartate aminotransferase increased, Grade ≥3 (Total (all cohorts) N = 17): 0 n (%) | Constipation, Any grade (Total (all cohorts) N = 17): 3 (17.6) n (%) | Constipation, Grade ≥3 (Total (all cohorts) N = 17): 0 n (%) | Cystitis, Any grade (Total (all cohorts) N = 17): 2 (11.8) n (%) | Cystitis, Grade ≥3 (Total (all cohorts) N = 17): 0 n (%) | Diarrhea, Any grade (Total (all cohorts) N = 17): 3 (17.6) n (%) | Diarrhea, Grade ≥3 (Total (all cohorts) N = 17): 0 n (%) | Dysgeusia, Any grade (Total (all cohorts) N = 17): 2 (11.8) n (%) | Dysgeusia, Grade ≥3 (Total (all cohorts) N = 17): 0 n (%) | Gamma‐glutamyltransferase increased, Any grade (Total (all cohorts) N = 17): 2 (11.8) n (%) | Gamma‐glutamyltransferase increased, Grade ≥3 (Total (all cohorts) N = 17): 0 n (%) | Headache, Any grade (Total (all cohorts) N = 17): 2 (11.8) n (%) | Headache, Grade ≥3 (Total (all cohorts) N = 17): 0 n (%) | Hypokalemia, Any grade (Total (all cohorts) N = 17): 2 (11.8) n (%) | Hypokalemia, Grade ≥3 (Total (all cohorts) N = 17): 0 n (%) | Hypophosphatemia, Any grade (Total (all cohorts) N = 17): 2 (11.8) n (%) | Hypophosphatemia, Grade ≥3 (Total (all cohorts) N = 17): 1 (5.9) n (%) | Insomnia, Any grade (Total (all cohorts) N = 17): 3 (17.6) n (%) | Insomnia, Grade ≥3 (Total (all cohorts) N = 17): 0 n (%) | Leukopenia, Any grade (Total (all cohorts) N = 17): 2 (11.8) n (%) | Leukopenia, Grade ≥3 (Total (all cohorts) N = 17): 2 (11.8) n (%) | Lymphopenia, Any grade (Total (all cohorts) N = 17): 2 (11.8) n (%) | Lymphopenia, Grade ≥3 (Total (all cohorts) N = 17): 1 (5.9) n (%) | Malaise, Any grade (Total (all cohorts) N = 17): 3 (17.6) n (%) | Malaise, Grade ≥3 (Total (all cohorts) N = 17): 0 n (%) | Myalgia, Any grade (Total (all cohorts) N = 17): 2 (11.8) n (%) | Myalgia, Grade ≥3 (Total (all cohorts) N = 17): 0 n (%) | Nasopharyngitis, Any grade (Total (all cohorts) N = 17): 2 (11.8) n (%) | Nasopharyngitis, Grade ≥3 (Total (all cohorts) N = 17): 0 n (%) | Nausea, Any grade (Total (all cohorts) N = 17): 3 (17.6) n (%) | Nausea, Grade ≥3 (Total (all cohorts) N = 17): 0 n (%) | Neutropenia, Any grade (Total (all cohorts) N = 17): 4 (23.5) n (%) | Neutropenia, Grade ≥3 (Total (all cohorts) N = 17): 4 (23.5) n (%) | Pharyngitis, Any grade (Total (all cohorts) N = 17): 2 (11.8) n (%) | Pharyngitis, Grade ≥3 (Total (all cohorts) N = 17): 0 n (%) | Pyrexia, Any grade (Total (all cohorts) N = 17): 2 (11.8) n (%) | Pyrexia, Grade ≥3 (Total (all cohorts) N = 17): 0 n (%) | Rash, Any grade (Total (all cohorts) N = 17): 6 (35.3) n (%) | Rash, Grade ≥3 (Total (all cohorts) N = 17): 0 n (%) | Thrombocytopenia, Any grade (Total (all cohorts) N = 17): 2 (11.8) n (%) | Thrombocytopenia, Grade ≥3 (Total (all cohorts) N = 17): 0 n (%) | Upper respiratory tract inflammation, Any grade (Total (all cohorts) N = 17): 2 (11.8) n (%) | Upper respiratory tract inflammation, Grade ≥3 (Total (all cohorts) N = 17): 0 n (%) | Vomiting, Any grade (Total (all cohorts) N = 17): 5 (29.4) n (%) | Vomiting, Grade ≥3 (Total (all cohorts) N = 17): 0 n (%) | Tirabrutinib‐induced lymphocytosis (all patients): no tirabrutinib‐induced lymphocytosis observed | Anemia, grade ≥3 (grade 3 or 4) (all patients N = 17): 11.8% | Leukopenia, grade ≥3 (grade 3 or 4) (all patients N = 17): 11.8% | Neutropenia, grade ≥3 (grade 3 or 4) (all patients N = 17): 23.5% | Patients who developed grade ≥3 AEs (all patients N = 17): 47.1% | Patients with serious AEs (all patients N = 17): 7 patients | Maximum tolerated dose (MTD) (cohorts 160, 320, 480 mg QD and 300 mg BID): not reached
